Assay results pooled from the literature.
Each line is one published result; the experiments were not run side by side.
FLT3 D835H: Receptor-type tyrosine-protein kinase FLT3 (FLT3, Homo sapiens, UniProt P36888, D835H)
FLT3 R834Q: Receptor-type tyrosine-protein kinase FLT3 (FLT3, Homo sapiens, UniProt P36888, R834Q)
FLT3 D835Y: Receptor-type tyrosine-protein kinase FLT3 (FLT3, Homo sapiens, UniProt P36888, D835Y)
FLT3: Receptor-type tyrosine-protein kinase FLT3 (FLT3, Homo sapiens, UniProt P36888)
FLT3 F691L/ITD: Receptor-type tyrosine-protein kinase FLT3 (FLT3, Homo sapiens, UniProt P36888, F691L/ITD)
FLT3 D835V: Receptor-type tyrosine-protein kinase FLT3 (FLT3, Homo sapiens, UniProt P36888, D835V)
FLT3 autoinhibited: Receptor-type tyrosine-protein kinase FLT3, autoinhibited (FLT3, Homo sapiens, UniProt P36888)
FLT3 K663Q: Receptor-type tyrosine-protein kinase FLT3 (FLT3, Homo sapiens, UniProt P36888, K663Q)

| SMILES | target | test | conditions | remaining binding [%] |
| --- | --- | --- | --- | --- |
| CN1CCN(c2ccc(Nc3nccc(-c4cccc([N+](=O)[O-])c4)n3)cc2C(F)(F)F)CC1 | FLT3 D835H | binding | 10 µM | 1.1 |
| Cc1noc([C@H]2C[C@@H](c3ccc(C(F)(F)F)cc3)CN(C(=O)N3CCS(=O)(=O)C3)C2)n1 | FLT3 R834Q | cell-free assay, competition with immobilised ligand | 1 µM | 91 |
| O=C(Nc1c[nH]nc1C(=O)NC1CCNCC1)c1cc(F)cc(F)c1 | FLT3 D835Y | binding, competition with immobilised ligand | 1 µM | 89 |
| Cc1cc(-n2nc(Cc3cc(F)cc(C(F)(F)F)c3)nc2C)ccc1C(N)=O | FLT3 | cell-free assay, competition with immobilised ligand | 1 µM | 100 |
| O=C(c1ccc(Nc2ncc(Cl)c(-c3cc4ccccc4s3)n2)cc1)N1CCC(N2CCCC2)CC1 | FLT3 F691L/ITD | binding, competition with immobilised ligand | 1 µM | 2.7 |
| COc1cnc(Nc2cccc(S(N)(=O)=O)c2)nc1N1CCN(c2ccccc2)C(=O)C1 | FLT3 D835V | binding, competition with immobilised ligand | 1 µM | 42 |
| CCN1CCN(Cc2ccc(C(=O)Nc3ccc(C)c(Oc4ccc5c(c4)CC(=O)N5)c3)cc2C(F)(F)F)CC1 | FLT3 autoinhibited | binding, competition with immobilised ligand | 1 µM | 100 |
| O=C(c1ccc(Nc2nccc(-c3cc4ccccc4s3)n2)cc1)N1CCC(N2CCCC2)CC1 | FLT3 | binding, competition with immobilised ligand | 1 µM | 44 |
| O=c1nc(-c2ccccn2)sc2ccccc12 | FLT3 | binding, competition with immobilised ligand | 1 µM | 93 |
| CN(C)c1nccc(-c2cnn3ncccc23)n1 | FLT3 D835Y | binding | 1 µM | 100 |
| CC1=C(C#N)C(c2ccc3c(c2)c(NC(=O)c2ccccc2C)nn3C)C(C#N)=C(C)N1 | FLT3 K663Q | cell-free assay, competition with immobilised ligand | 1 µM | 100 |
| c1cnn2ncc(-c3ccnc(N4CCC45COC5)n3)c2c1 | FLT3 D835H | binding | 1 µM | 64 |
| O=C(c1ccc(Nc2ncc(Cl)c(-c3ccc(Cl)s3)n2)cc1)N1CCC(N2CCCC2)CC1 | FLT3 D835V | binding, competition with immobilised ligand | 1 µM | 1.9 |
| CN(C)c1ncc(F)c(-c2cnn3ncccc23)n1 | FLT3 autoinhibited | binding | 1 µM | 72 |
| C[C@@H](c1ccc(-n2cnc3c(N)ncnc32)cc1)N1CCc2nn(C)c(Cc3ccccc3)c2C1=O | FLT3 R834Q | binding, competition with immobilised ligand | 0.1 µM | 88 |
| C[C@@H]1CCN(c2nccc(-c3cnn4ncccc34)n2)C1 | FLT3 | binding | 1 µM | 100 |
| CC(C)(C)c1ccc(-c2nc(CBr)nn2-c2cccc(O)c2)cc1 | FLT3 | cell-free assay, competition with immobilised ligand | 10 µM | 82 |
| CN(CCCC(F)(F)F)c1nccc(-c2cnn3ncccc23)n1 | FLT3 D835Y | binding | 1 µM | 76 |

| SMILES | target | test | conditions | remaining binding [%] |
| --- | --- | --- | --- | --- |
| NS(=O)(=O)c1cc(NC(=O)C2(c3ccccc3Cl)CC2)ccc1Oc1cccc(Cl)c1 | FLT3 F691L/ITD | cell-free assay, competition with immobilised ligand | 1 µM | 100 |
| CNC(=O)[C@@H]1CC[C@@H](n2c(-c3ccc4cnccc4c3)nc3ccc(C(=O)NCc4cccc(C(N)=O)c4)cc32)C1 | FLT3 D835Y | binding, competition with immobilised ligand | 1 µM | 100 |
| O=C(Nc1ccc(Oc2ccc(F)cc2)cc1)N1CCc2ncccc2[C@H]1c1ccc(F)cc1 | FLT3 autoinhibited | cell-free assay, competition with immobilised ligand | 1 µM | 100 |
| O=C(NCCCN1CCOCC1)c1ccc(Nc2nccc(-c3cc4ccccc4s3)n2)cc1 | FLT3 D835H | binding, competition with immobilised ligand | 1 µM | 30 |
| O=C(NCC1CCOCC1)c1n[nH]cc1NC(=O)c1c(F)cccc1F | FLT3 D835Y | binding, competition with immobilised ligand | 1 µM | 89 |
| N[C@H]1CCN(c2nccc(-c3cnn4ncccc34)n2)C1 | FLT3 D835V | binding | 1 µM | 61 |
| CNC(=O)Nc1ccc2c(c1)[C@@]1(CC2)OC(=O)N(CC(=O)N(Cc2ccc(F)cc2)[C@@H](C)C(F)(F)F)C1=O | FLT3 D835V | cell-free assay, competition with immobilised ligand | 1 µM | 81 |
| O=C(NCCCN1CCOCC1)c1ccc(Nc2ncc(Cl)c(-c3ccc(Cl)s3)n2)cc1 | FLT3 autoinhibited | binding, competition with immobilised ligand | 1 µM | 5.5 |
| C[C@@H]1CN(c2ccc3ncc(-c4ccc5[nH]nc(C6CC6)c5c4)n3n2)C[C@H](C)O1 | FLT3 | binding, competition with immobilised ligand | 0.5 µM | 3 |
| CNCc1ccccc1-c1csc([C@H](C)Nc2nc(C)nc3cc(OC)c(OC)cc23)c1 | Receptor-type tyrosine-protein kinase FLT3 (FLT3, Homo sapiens, UniProt P36888, ITD) | cell-free assay, competition with immobilised ligand | 1 µM | 99 |
| c1cncc(-c2cccc(Nc3nccc(NC4CCCCC4)n3)c2)c1 | FLT3 autoinhibited | binding, competition with immobilised ligand | 10 µM | 3.6 |
| Nc1ncc2c(n1)-c1c([nH]c3ccc(C#CC4CC4)cc13)CCCC2 | Receptor-type tyrosine-protein kinase FLT3 (FLT3, Homo sapiens, UniProt P36888, N841I) | binding, competition with immobilised ligand | 1 µM | 89 |
| C=CC(=O)N1CCC(C(=O)NCC(=O)N2CCN(c3nc(-c4cnc(N)nc4C(F)F)nc(N4CCOCC4)n3)CC2)CC1 | FLT3 D835V | binding, competition with immobilised ligand | 1 µM | 61 |
| COc1ncc2cc3ccccc3nc2c1C#N | FLT3 D835V | cell-free assay, competition with immobilised ligand | 5 µM | 100 |
| Cc1cnc(Nc2ccc(C(=O)N3CCC(N4CCCC4)CC3)cc2)nc1-c1cc2ccccc2s1 | Receptor-type tyrosine-protein kinase FLT3 (FLT3, Homo sapiens, UniProt P36888, D835V/ITD) | binding, competition with immobilised ligand | 1 µM | 0.9 |
| CN1CCN(c2ccc(Nc3nccc(-c4ccccc4)n3)cc2C(F)(F)F)CC1 | FLT3 K663Q | binding | 10 µM | 0.35 |
| COc1ccnn2ncc(-c3ccnc(N(C)C)n3)c12 | FLT3 K663Q | binding | 1 µM | 100 |
| COc1cnc(Nc2cccc(S(N)(=O)=O)c2)nc1N1CCN(c2ccccc2)CC1 | FLT3 | binding, competition with immobilised ligand | 1 µM | 36 |
